Assay outcomes deposited in PubChem BioAssay by several laboratories.
In the library only some 2.8% were active in any assay of this set; here they are far more common.
AI-2 QS mod – modulates the Vibrio harveyi AI-2 quorum sensing system; activity change, % at 7.5 µM; Vibrio harveyi JMH597 AI-2 luminescence/OD600 ratio, 9 h; stronger effect = lower value; strain lacks LuxN and CqsS sensors; 0 = neutral-control median; AID 2094; actives 0.4% (n = 300,000); in the data active = activity change below about -75%, passing the limit was not always enough; inconclusive = no clear call, values can overlap the other calls;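 also: luminescence divided by OD600 gain over 9 h not by final OD600 alone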
UBC13 polyUb – blocks human UBC13 polyubiquitin chain formation | P61088 | TR-FRET | inhibition, % at 20 µM | actives 0.47% (n = 330,000) | AID 485273; in the data active = inhibition above about 45%, passing the limit was not always enough; inconclusive = no clear call, values can overlap the other calls
Target sequence (P61088 whole entry, looked up): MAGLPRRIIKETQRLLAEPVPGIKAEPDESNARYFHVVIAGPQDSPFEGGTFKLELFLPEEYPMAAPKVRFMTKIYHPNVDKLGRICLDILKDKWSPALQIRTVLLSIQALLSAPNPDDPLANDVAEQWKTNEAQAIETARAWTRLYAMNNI
pCIP destab – compounds decreasing mouse p/CIP protein stability; Q05BA5; F442A p/CIP-EGFP cells, EGFP fluorescence, 16 h; decrease of EGFP signal, % at 10 µM; actives 0.01% (n = 290,000);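 active = EGFP signal decrease of at least 30% at 10 µM or well 3 SD below plate mean, unless failing retest; inactive = the rest, including hits failing retest or dose response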
PP1 counter – blocks human PP1-alpha phosphatase, a PP5 counter-screen. purified PP1alpha, OMFP fluorescence. inhibition, % at 6.7 µM. actives 0.9% (n = 320,000). AID 2235;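 active = inhibition above the mean inhibition of all tested compounds plus 3 SD, computed separately for each screening campaign, cut at about 15% in these data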
Target sequence (P62136 whole entry, looked up): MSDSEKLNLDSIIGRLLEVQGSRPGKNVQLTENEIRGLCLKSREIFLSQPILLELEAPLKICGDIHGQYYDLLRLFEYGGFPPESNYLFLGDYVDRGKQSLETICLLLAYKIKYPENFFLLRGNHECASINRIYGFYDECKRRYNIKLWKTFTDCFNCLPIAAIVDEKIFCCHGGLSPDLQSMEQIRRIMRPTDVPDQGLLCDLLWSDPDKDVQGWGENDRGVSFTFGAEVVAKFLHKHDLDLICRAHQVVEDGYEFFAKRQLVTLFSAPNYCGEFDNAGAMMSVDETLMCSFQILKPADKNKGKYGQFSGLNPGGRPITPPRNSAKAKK
T cruzi inh – blocks replication of Trypanosoma cruzi; inhibition, % (no concentration beside the values); T. cruzi beta-gal in NIH3T3, luminescence, 90 h; actives 1.4% (n = 300,000); AID 1885;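 active = mean inhibition across valid replicates above about 55%, limit read from the data; inconclusive = mean below that limit but half or more replicates reach it; inactive = mean below it, under half of replicates reach it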;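 also: signal also drops with host cell toxicity which is not excluded here; 0% = plate median of DMSO wells and 100% = zero luminescence signal; higher percent means less beta-gal luminescence so fewer parasites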
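Assay system: NIH/3T3 host cells with β-galactosidase reporter T. cruzi; input: 5,000 host fibroblasts per well; compound: single 50 nL compound addition per well in DMSO; timing: ≥90 h infection period, 3 h prior cell attachment; measured by: GalScreen β-gal luminescence, detergent lysis, 60 min; evaluation: percent inhibition of parasite-derived β-gal signal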
PP1 inh confirm – confirmation of human PP1 phosphatase inhibitors; actives 52% (n = 1,900); shares compounds with PP1 counter; inhibition, % at 6.7 µM; purified PP1alpha, OMFP substrate fluorescence;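 active = mean PP1 inhibition above a set limit taken from the earlier primary screen, cut at about 15% in these data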
PP5 inh counter – inhibits human PP5 phosphatase in PP1 counter-screen; shares compounds with PP1 counter; purified PP5c, OMFP fluorescence; inhibition, % at 6.7 µM; actives 4% (n = 1,900); AID 2360;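 active = mean PP5 inhibition over triplicate wells above about 9.5% taken from the earlier PP1 screen, limit read from the data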
The depositor's hits bear a star; ? = inconclusive; · = not tested or not shown.

SMILES	AI-2 QS mod	UBC13 polyUb	pCIP destab	PP1 counter	T cruzi inh	PP1 inh confirm	PP5 inh counter
O=C(O)C1=NN(c2ccccc2)C(=O)C1	8.0	-3.2	4.4	28.7*	-7.8	-2.8	-4.4
CCc1ccc2nc(NC(=O)Cn3cnc4ccccc4c3=O)sc2c1	-16.2	8.5	-5.5	26.2*	1.8	29.0*	-2.6
CCOC(=O)Cc1cc(=O)n2[nH]c(-c3ccccc3)c(-c3ccccc3)c2n1	19.9	5.0	-0.2	39.1*	14.2	40.5*	-1.1
CC1CCc2c(sc(NC(=O)/C=C/c3cccs3)c2C(=O)O)C1 (stereo unspecified)	46.6	-7.0	-2.2	1.1	-10.7	·	·
COc1cnc(-c2ccccn2)nc1Sc1ccc(Cl)cc1	16.7	-3.2	-10.7	34.9*	19.4	45.6*	1.1
CCCNC(=O)c1ccccc1C(=O)NC1(C(=O)NCCC)CCCC1	44.6	-3.9	-8.9	-1.8	-3.0	·	·
CN(c1ccccc1)S(=O)(=O)c1ccc(C(=O)Nc2nnc(C3=COCCO3)o2)cc1	66.3	-23.7	15.1	25.7*	-11.5	15.4*	1.9
COc1ccc(NC(=S)NC(NC(=O)c2cccc(Cl)c2)C(Cl)(Cl)Cl)c([N+](=O)[O-])c1 (stereo unspecified)	11.7	-39.9	-7.2	17.9*	72.8*	6.2	1.4
Cc1ccc(S(=O)(=O)N2CCC(C(=O)OCC(=O)N(CC(C)C)C3CCS(=O)(=O)C3)CC2)cc1C (stereo unspecified)	12.9	-1.4	-8.4	-4.0	-15.0	·	·
O=C(NC1CCCN(C2Cc3ccccc3C2)C1)c1ccc(F)cc1Cl (stereo unspecified)	12.5	-2.5	2.0	0.4	47.6	·	·
Cc1ccc(-c2cc(C(=O)Nc3ccc(S(=O)(=O)N4CC(C)OC(C)C4)cc3)[nH]n2)c(O)c1 (stereo unspecified)	14.3	1.5	1.0	18.9*	7.0	16.1*	0.7
COc1ccc(Cc2nnc(NS(=O)(=O)c3ccc(Cl)cc3)s2)cc1OC	20.7	-5.4	-4.3	10.8	6.1	·	·
O=C(Cc1ccccc1)N/N=C/c1ccccc1OCc1ccc(Cl)cc1	-6.2	-16.0	3.1	20.9*	-6.0	-0.8	1.8
Cc1cccc(N2CC(C(=O)NCCC3=CCCCC3)CC2=O)c1C (stereo unspecified)	6.5	-10.1	·	-2.0	0.4	·	·
O=C(O)[C@@H](c1ccccc1)N1Cc2ccccc2C1=O	11.2	-16.9	-10.8	24.1*	-6.7	35.2*	-5.2
COc1ccc(S(=O)(=O)N(C)c2ccc(C(=O)Nc3cccnc3)cc2)cc1OC	32.1	2.3	-15.0	·	0.4	·	·
COCc1nnc(NC(=O)c2ccc(S(=O)(=O)N(C)C3CCCCC3)cc2)o1	40.8	-20.0	-11.9	17.8*	-14.4	3.5	-2.8
O=C(/C=C/c1ccc(F)cc1)NC(=S)NNC(=O)[C@H]1C[C@@H]1c1ccccc1	12.7	-37.3	-4.9	18.4*	-42.0	7.3	-2.5
CCN1CCN(C(c2ccc(C(F)(F)F)cc2)c2ccc3cccnc3c2O)CC1 (stereo unspecified)	-119.3*	-5.5	-13.3	18.3*	40.0	-6.2	-1.2
Cc1cccc(N(CC(=O)NC(C)(C)C)C(=O)CCC(=O)Nc2ccccn2)c1	0.1	2.3	-15.1	-13.6	2.1	·	·
NC1C2CN(c3nc4c(cc3F)c(=O)c(C(=O)O)cn4-c3ccc(F)cc3F)CC12 (stereo unspecified)	5.6	16.8	-13.7	19.9*	-4.1	14.5	-1.5
COc1ccccc1/C=C/C(=O)OCC(=O)Nc1nnc(-c2ccccc2)o1	·	-2.4	·	·	·	·	·
CCc1ccc(-c2cn(C3CCCCC3)c(=S)[nH]2)cc1	-1.2	9.3	0.3	4.6	18.0	·	·
S=C(NC1CCCCC1)N1CCn2cccc2C1c1ccncc1 (stereo unspecified)	-0.5	15.3	6.5	-2.1	-9.3	·	·
CCOC(=O)c1sc(N2C(=O)C(O)=C(C(=O)c3ccco3)C2c2cccc([N+](=O)[O-])c2)nc1C (stereo unspecified)	22.0	·	-6.7	38.5*	18.6	45.4*	5.0
SMILES	AI-2 QS mod	UBC13 polyUb	pCIP destab	PP1 counter	T cruzi inh	PP1 inh confirm	PP5 inh counter
Cc1nnc(NC(=O)c2ccc(S(=O)(=O)N(C)Cc3ccccc3)cc2)o1	45.3	-18.4	-7.6	37.6*	-3.4	30.3*	2.7
Cc1ccc(S(=O)(=O)N(C)C)cc1NC(=O)COC(=O)COc1ccc2c(c1)CCC2	13.7	3.6	·	-3.2	-5.4	·	·
COc1ccc(Sc2nc(-c3ccccn3)ncc2OC)cc1	42.4	11.7	-2.1	57.0*	62.6*	55.9*	-0.6
CSCc1cc(N(C)C)nc(SCc2ccc(Cl)c(Cl)c2)n1	2.0	0.0	-4.9	21.8*	-10.1	10.4	-1.6
Cc1cccc(CN2C[C@]34CC[C@@H](C[C@@H]3S2(=O)=O)O4)c1	33.5	0.1	6.5	3.0	-25.5	·	·
COc1ccc(CCN(Cc2cccs2)S(=O)(=O)c2ccc(S(=O)(=O)N3CCCCCC3)cc2)cc1OC	23.9	-14.8	0.2	-3.1	10.6	·	·
CCc1ccc(NC(=O)Cn2nc(C)n3cccc3c2=O)cc1	4.4	-1.3	7.3	1.7	22.2	·	·
O=C(NC1CCCC1)c1nc2c(nnn2Cc2ccccc2Cl)c(=O)[nH]1	18.4	-10.9	-12.3	13.3	34.6	·	·
Cn1ccsc1=NC(=O)c1ccccc1F	13.8	4.7	0.2	0.3	-5.2	·	·
COc1cccc(/C=N/NC(=O)C(=O)Nc2ccccc2OC(F)(F)C(F)F)c1O	15.9	-42.3	-2.2	19.6*	-3.0	27.1*	-3.3
CCc1cccc(C)c1NC(=O)CSc1nc(-c2ccccc2F)nc2nc[nH]c12	19.5	-0.9	-11.0	23.6*	11.7	16.3*	-4.4
COCc1nnc(NC(=O)c2ccc(S(=O)(=O)N(C)Cc3ccccc3)cc2)o1	52.4	-8.9	0.8	22.4*	-21.0	16.9*	3.8
COc1ccc(C2CC(c3ccc(Br)cc3)=NN2C(=O)CSC2=NCCS2)cc1 (stereo unspecified)	12.4	6.6	3.7	19.7*	47.7	2.6	1.7
COc1ccc(C2C(C(C)=O)=C(O)C(=O)N2c2ccc(Br)cc2)cc1 (stereo unspecified)	-9.2	-21.1	-1.0	18.1*	3.6	16.8*	-3.0
O=C(CN1CCN(S(=O)(=O)c2ccccc2Cl)CC1)NCC1(N2CCOCC2)CCCCC1	·	-5.1	·	·	·	·	·
COc1cc(NC(=O)CSc2nc(C3CC3)nc3ccccc23)cc(OC)c1	11.3	3.4	5.1	19.3*	10.1	18.1*	-3.5
C#CCOCCOCCOCCNc1nc(N2CCN(C(=O)[C@H](CCC(=O)O)n3cc(C(N)CC(C)C)nn3)CC2)nc(N2CCN(C(=O)[C@H](Cc3cc4ccccc4[nH]3)n3cc(C(N)[C@H](C)CC)nn3)CC2)n1 (stereo partly specified)	7.8	4.7	-10.2	-0.2	-5.1	·	·
CCOC(=O)c1cnc(-n2cc(C)cn2)nc1NCc1ccc2c(c1)OCO2	36.0	4.1	-6.9	20.8*	28.9	65.5*	1.6
